# The list is not random: actives were taken first. Their share in the collection is about 0.72%.
# mIAP inh: blocks mouse intestinal alkaline phosphatase; AID 2806; purified mouse IAP, CDP-Star luminescence, 30 min; inhibition, % at 10 µM; 330,000 tested, 0.2% active;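 active = inhibition of at least 40% at 10 µM in the primary screen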
# mIAP activ: increases mouse intestinal alkaline phosphatase activity | muIAP, CDP-Star luminescence, 30 min; stronger effect = higher value; 1 = vehicle-only enzyme signal, 0 = enzyme-free wells | activation factor at 10 µM | 330,000 tested, 0.24% active | AID 2805;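 active = activation factor of at least 2 at 20 µM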
#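 Assay system: mouse IAP enzyme; Reagent: CDP-Star chemiluminescent phosphatase substrate; Compound: DMSO-dissolved test compounds; Incubation: 30 min, room temperature; Technique: luminescence from enzymatic CDP-Star hydrolysis; Controls: DMSO-only wells and no-enzyme negative control.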
# bIAP inhibitor: intestinal alkaline phosphatase (bovine) inhibition | purified bovine IAP, CDP-star luminescence, 30 min | inhibition, % at 20 µM | 190,000 tested, under 10 active;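 active = over 50% inhibition of intestinal alkaline phosphatase at 20 µM in the single-dose screen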
#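 System: purified bovine intestinal alkaline phosphatase (IAP) enzyme; Input: IAP diluted 1/65,000,000 in the well; Measured by: CDP-star luminescence signal; Compound dosing: 20 µM single dose; Incubation: 30 min reaction at room temperature.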
# bIAP act: intestinal alkaline phosphatase (bovine) activation. purified bovine IAP, CDP-star luminescence, 30 min; stronger effect = higher value; fold of DMSO-control signal, blank-subtracted. activation factor at 20 µM. 200,000 tested, 0.17% active;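 active = activation factor of 2 or more at 20 µM, a signal rise over negative controls twice the positive control's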
# hIAP block: human IAP inhibition; purified IAP, CDP-Star luminescence, 30 min; inhibition, % at 10 µM; 330,000 tested, 0.12% active; AID 2544;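 active = inhibition reaching a set limit with compound at 10 µM in the primary screen, cut at about 35% in these data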
# Target sequence (P09923 whole entry, looked up): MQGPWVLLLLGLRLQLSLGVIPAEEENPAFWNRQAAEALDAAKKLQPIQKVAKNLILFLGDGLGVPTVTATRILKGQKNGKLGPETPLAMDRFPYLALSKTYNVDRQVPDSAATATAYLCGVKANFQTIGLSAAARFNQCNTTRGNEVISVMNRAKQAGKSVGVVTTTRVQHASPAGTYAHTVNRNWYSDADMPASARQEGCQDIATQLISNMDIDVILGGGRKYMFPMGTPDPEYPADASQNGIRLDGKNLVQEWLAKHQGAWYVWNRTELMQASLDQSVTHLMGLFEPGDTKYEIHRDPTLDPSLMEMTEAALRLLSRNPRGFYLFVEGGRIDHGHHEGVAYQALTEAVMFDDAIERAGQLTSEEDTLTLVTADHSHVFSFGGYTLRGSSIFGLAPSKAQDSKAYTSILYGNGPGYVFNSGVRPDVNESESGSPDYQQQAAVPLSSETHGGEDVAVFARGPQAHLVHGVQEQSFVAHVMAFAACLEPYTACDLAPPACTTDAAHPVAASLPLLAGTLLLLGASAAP
# hIAP act: human IAP activation; P09923; purified human IAP, CDP-Star luminescence, 30 min; stronger effect = higher value; 1 = vehicle-only enzyme, 0 = enzyme-free background; 330,000 tested, 0.16% active; AID 2524; activation factor at 10 µM;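 active = activation factor of the enzyme at least 2-fold when tested at 20 µM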
# mIAP inh confirm: mouse IAP inhibition confirmation | inhibition, % at 10 µM | purified mouse IAP, CDP-Star luminescence, 30 min | shares compounds with mIAP inh | 11,000 tested, 4.7% active;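 active = inhibition of at least 40% at 10 µM in either of the two replicates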
# Numbers stand for hits; - = inactive; . = not tested or not shown.
SMILES,mIAP inh,mIAP activ,bIAP inhibitor,bIAP act,hIAP block,hIAP act,mIAP inh confirm
O=C(NCc1ccccc1)C(=O)Nc1nc(-c2ccccc2)cs1,-,-,.,.,-,-,.
C#CCOCCOCCOCCNc1nc(N2CCN(C(=O)CCCCCCCCCCNC(=O)[C@H]([C@@H](C)CC)n3cc(CCCCCN)nn3)CC2)nc(N2CCN(C(=O)CCCCCCCCCCNC(=O)[C@H](CCCCN)n3cc(CCCC(=O)O)nn3)CC2)n1,-,2.4,.,.,-,-,-
C[C@H](CO)N1C[C@H](C)[C@@H](CN(C)C(=O)NC2CCCCC2)Oc2ccc(NC(=O)NC3CCCCC3)cc2C1=O,-,-,.,.,-,-,.
C[C@H](CO)N1C[C@H](C)[C@@H](CN(C)Cc2ccc(C(=O)Nc3ccccc3N)cc2)Oc2c(NC(=O)C3CCCCC3)cccc2C1=O,-,-,.,.,-,-,.
CN1CCN(NC(=O)Nc2cc(Cl)cc(Cl)c2)CC1,-,2.4,.,.,-,-,-
O=C(NN1C(=O)/C(=C/C=C/c2ccco2)SC1=S)c1ccccc1O,87,-,.,.,-,-,93
CSc1cccc(NC(=O)Nc2ccc(Cl)cc2)c1,-,2.48,-,-,-,-,-
Cc1ccccc1OCCSc1nc2ncnc(N)c2[nH]1,-,-,-,-,-,-,.
COc1cc(C2/C(=C(\O)c3ccc4c(c3)CC(C)O4)C(=O)C(=O)N2CCCn2ccnc2)cc(OC)c1OC (stereo not drawn),-,-,.,.,-,-,.
CCOC(=O)c1ccc(N2CCN(c3ccccc3F)CC2)c(NC(=O)Nc2ccccc2)c1,-,6.6,-,-,-,-,-
O=C(CCOc1cccc(Br)c1)Nc1ccc(F)c(S(=O)(=O)N2CCOCC2)c1,-,-,.,.,-,-,.
O=C(N/N=C/c1ccco1)c1cc(-c2ccc(Br)s2)[nH]n1,-,-,.,.,-,-,.
CCCCOc1ccc(NC2=NC3(CCCCC3)N=C(N)N2)cc1,-,4.75,-,4.6,-,-,-
C[C@H](CO)N1C[C@H](C)[C@@H](CN(C)S(=O)(=O)c2cccs2)Oc2ccc(NC(=O)Nc3ccccc3)cc2C1=O,-,3.2,.,.,-,-,-
COc1ccc(C[C@H]2CN3C(=NC[C@@H]3Cc3ccccc3)N2C[C@H](C)NC(=O)CCC2CCCCC2)cc1,-,-,.,.,-,-,.
Cc1ccc(S(=O)(=O)NCc2ccc(C(=O)NC3CCC(O)CC3)cc2)cc1C (stereo not drawn),-,-,.,.,-,-,.
S=C(NCC1CCCO1)Nc1ccc(Cl)c(Cl)c1 (stereo not drawn),-,-,-,-,-,-,.
Oc1ccc(-c2csc(Nc3cccc4ccccc34)n2)cc1O,63,-,.,.,-,-,80
Fc1ccc(N2N=C(c3cccs3)CC2c2ccccc2)cc1 (stereo not drawn),-,-,-,-,-,-,.
COc1cc(OC)c(N(C)C(=O)c2cn(C)c(=O)c3cc(OC)c(OC)cc23)cc1Cl,-,-,.,.,-,-,.
Cc1oc(-c2ccc(Cl)cc2)cc1-c1nn2c(-c3ccoc3C)nnc2s1,41,-,-,-,-,-,49
O=C1NN(c2cccc(Br)c2)C(=O)/C1=C/c1ccc(-c2cc([N+](=O)[O-])ccc2O)o1,45,-,.,.,-,-,47
Cc1ccc(S(=O)(=O)N2CCC(C(=O)Nc3ccc(S(=O)(=O)N4CCCC4)cc3)CC2)cc1C,-,2.15,.,.,-,-,-
COc1ccccc1[C@@]1(C)ON(c2ccccc2C(F)(F)F)C1=O,-,-,.,.,-,-,.
COc1ccc(Cl)cc1NC(=S)NCCC(c1ccccc1)c1ccccc1,-,4,-,-,-,-,-
SMILES,mIAP inh,mIAP activ,bIAP inhibitor,bIAP act,hIAP block,hIAP act,mIAP inh confirm
Cc1ccc(/C=C2\SC(=S)N(/N=C/c3cc([N+](=O)[O-])ccc3O)C2=O)o1,82,-,-,-,-,-,86
Nc1nnc(Cc2ccccc2)s1,-,-,-,-,-,-,.
CN(C)S(=O)(=O)c1ccc(Cl)c(C(=O)NNC(=O)c2ccc3c(c2)OCO3)c1,-,-,.,.,-,-,.
CCn1c(CSc2nc3ccccc3s2)nnc1SCC(=O)c1ccc(O)c(O)c1,44.1,-,-,-,-,-,46.6
O=C(COC(=O)c1ccccc1F)Nc1ccc(S(=O)(=O)N2CCOCC2)cc1,-,-,.,.,-,-,.
CC1CCN(S(=O)(=O)c2ccc3c(c2)CCN3C(=O)C2CCC2)CC1,-,-,.,.,-,-,.
O=C(Nc1cccc(Cl)c1)NC1CC2CCC1C2 (stereo not drawn),-,3.2,.,.,-,-,-
CCOC(=O)C(Cc1ccc(O)cc1)NC(=O)CNC(=O)C1CCCN1C(=O)OC(C)(C)C (stereo not drawn),-,-,-,-,-,-,.
O=C1C2C3C=CC(C3)C2C(=O)N1c1n[nH]c(-c2ccccc2)n1 (stereo not drawn),-,-,-,-,-,-,.
O=CC1=C(c2ccccc2)Oc2ccccc2O1,-,-,.,.,-,-,.
CCOC(=O)C(C)Sc1nc2c(c(=O)[nH]c(=O)n2C)n1C/C=C(/C)Cl (stereo not drawn),68,-,-,-,-,-,71
Cc1ccc(N2CSC3=C(C#N)C(c4cccs4)CC(=O)N3C2)cc1 (stereo not drawn),46,-,-,-,-,-,46
O=C(Nc1ccc(Cl)cc1)Nc1ccc(Cl)c(Cl)c1,-,3.3,.,.,-,-,-
Cc1ccc(S(=O)(=O)N2CCC(C(=O)Nc3ccc(C(C)C)cc3)CC2)cc1,-,6.57,.,.,-,-,-
Oc1ccc(-c2csc(Nc3ccccn3)n2)cc1O,62,-,.,.,-,-,77
Cc1ccc(S(=O)(=O)/N=C2/NC(=O)/C(=C\c3ccco3)S2)cc1,40.2,-,-,-,-,-,43.1
O=C(N/N=C/c1ccc([N+](=O)[O-])o1)c1sc2ccccc2c1Cl,42,-,.,.,-,-,54
COc1ccc(/C=C/C(=O)c2ccc(C)c([N+](=O)[O-])c2)cc1O,-,-,-,-,-,-,.
O=c1c(-c2c(O)cc(O)c3c(=O)cc(-c4ccc(O)cc4)oc23)c(-c2ccc(O)cc2)oc2cc(O)cc(O)c12,59,-,.,.,-,-,65
NC(=O)c1sc2nc3c(c(-c4ccco4)c2c1N)CCC3,43,-,-,-,-,-,57
O=C(O)CCCN1C(=O)/C(=C/C=C/c2ccco2)SC1=S,68,-,.,.,-,-,69
Cc1ccc(/C=C2/SC(=O)NC2=S)o1,45,-,-,-,-,-,63
Cc1ccc(C(=O)c2cn[nH]c2-c2cc(Cl)ccc2O)cc1,-,-,-,-,-,-,.
CN(Cc1ncc[nH]1)Cc1cn(-c2ccccc2)nc1-c1ccc2c(c1)OCO2,-,-,.,.,-,-,.
Cn1c(=O)cc(Nc2ccccc2)c2c(=O)n(-c3ccccc3)c(=O)n(-c3ccccc3)c21,-,-,.,.,-,-,.
SMILES,mIAP inh,mIAP activ,bIAP inhibitor,bIAP act,hIAP block,hIAP act,mIAP inh confirm
N=C1/C(=C\c2ccc(SCc3ccco3)o2)C(=O)N=C2SC=NN12,69,-,-,-,-,-,76
CCOc1ccccc1C(=O)NC1CC2CCCC(C1)N2Cc1nnnn1Cc1ccco1 (stereo not drawn),-,-,-,-,-,-,.
O=C1/C(=C/c2cccc([N+](=O)[O-])c2)Oc2cc(O)ccc21,-,-,.,.,-,-,.
NC1=NC2(CCCCC2)N=C(Nc2ccc(F)cc2F)N1,-,-,-,-,-,-,.
CCN(Cc1ccccc1)C(c1cc2cc(C)ccc2[nH]c1=O)c1nnnn1CCOC (stereo not drawn),56,-,-,-,-,-,57
C=C(C)c1cccc(C(C)(C)NC(=O)Nc2ccc(C(N)=O)cc2)c1,-,2.23,-,-,-,-,-

# From PubChem BioAssay
